Assays:
[1] = melting temperature; fluorescence melt of hairpins on a sequencing array, two-state fit, raised by 9.35 °C to match UV melts; conditions: sodium 0.088 M
Summary of the method: (§1)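 Library hairpins on a sequenced MiSeq flow cell carried annealed Cy3 and quencher oligos, and their Cy3 fluorescence was imaged in 50 mM Na-HEPES pH 8.0 with 25 mM NaCl, in 2.5 °C steps up to 60 °C. Signals were normalised to Cy3 before quenching and to control constructs. Melting temperature and folding enthalpy were obtained from bootstrapped two-state fits, combined by inverse-variance weighting across four replicates, and the fitted temperatures were then raised by 9.35 °C to match UV melts.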

[2] = folding enthalpy; higher = less favourable; fluorescence melt of hairpins on a sequencing array, two-state fit; conditions: sodium 0.088 M
Summary of the method: as §1

| Sequence | Tm [1] [°C] | folding enthalpy [2] [kcal/mol] |
| --- | --- | --- |
| GGCAGAGAAATCTGCC ((((((....)))))) | 63.5 | -32.8 |
| GCGAAGCGAAAGCGTTGC ((.(.((....)).).)) | 47.7 | -12.4 |
| GGCGCACGAAAGTGGCC (((.(((....)))))) | 59.9 | -18.3 |
| GCTGCGCGAAAGCGAGGC ((..(((....)))..)) | 60.6 | -20.3 |
| GACCCCGAAAGGGCTGTC ((((((....)))..))) | 40.9 | -14.6 |
| GATCTGTCCCAGATC ((((((...)))))) | 49.5 | -33.6 |
| GATCCGCTTCCGGATC ((((((....)))))) | 57.6 | -38.2 |
| GCCTCGCGAAAGCGCCGC ((..(((....)))..)) | 36.1 | -14.3 |
| GCTTCCGAAAGGATCAGC ((((((....)))..))) | 34 | -21.7 |
| GGTGCAGGAAACTGTGCC ((..(((....)))..)) | 48.5 | -26.1 |
| GTCCCAGGAAACCGGGAC (((((.(....).))))) | 53.2 | -34.8 |
| GTCTTTCGAAAGAAGAC (((.(((....)))))) | 38.5 | -25.1 |
| GCTCACGAAAGTGTCAGC ((((((....)))..))) | 37.4 | -17.4 |
| GCCGGAGGAAACTCCAGC ((.((((....)))).)) | 40.9 | -23.8 |
| GCGCTGCGAAAGCGGAGC ((.(.((....)).).)) | 63.3 | -21.4 |
| GCGTACTACGC ((((...)))) | 55.2 | -24.6 |
| GTAACGCCGAAAGGCTAC (((..(((....)))))) | 27.1 | -6.97 |
| GCGTACACGAAAGTGCGC (((..(((....)))))) | 52.8 | -26.4 |
| GCTAGGCGAAAGCGCAGC (((..((....))..))) | 39.6 | -15.8 |
| GACGCCGAAAGGCAGGTC ((((((....)))..))) | 52.1 | -16.2 |
| GGGGTCGAAAGACGCCC ((((((....))).))) | 57.7 | -18.8 |
| GGTGCTCGAAAGAGGACC (((.(((....))).))) | 59.7 | -47.6 |
| GCGAACTCTCGC ((((....)))) | 46.8 | -24.8 |

| Sequence | Tm [1] [°C] | folding enthalpy [2] [kcal/mol] |
| --- | --- | --- |
| GGATTCGGAAACGAATTC (.(((((....))))).) | 47.7 | -33.2 |
| GACTGGAAACAGTC (((((....))))) | 51.7 | -35.1 |
| GATCGGGTTTCCGATC ((((((....)))))) | 60.7 | -39.9 |
| GTGATTGGAAACAATTAC ((.((((....)))).)) | 37.5 | -32.3 |
| GAAGAACGAAAGTTTTC (((.(((....)))))) | 24.9 | -12.6 |
| GTGGCTCGAAAGAGTCAC (((.(((....))).))) | 63.8 | -49.6 |
| GTCGTAGGAAACTACGGC (.(((((....))))).) | 52.8 | -36.3 |
| GTACGAGGAAACTCGTAC (((((((....))))))) | 61.9 | -36.4 |
| GATCCCACCCGGGATC ((((((....)))))) | 60 | -41.1 |
| ATGATGAAAATCAT (((((....))))) | 39.5 | -15.2 |
| GGAAGTGGAAACACCTCC (((.(((....))).))) | 36.6 | -23.5 |
| GGAGCCGAAAGGCCCTCC ((((((....)))..))) | 64.6 | -12.8 |
| GATCATGGTGATGATC ((((((....)))))) | 49 | -39.4 |
| GCTAGCGAAAGCTTCAGC ((((((....)))..))) | 39.1 | -10.9 |
| GGCGCGTCGAAAGACGCC (((..(((....)))))) | 47.8 | -7.03 |
| GATCCCTATGGGATC ((((((...)))))) | 64.8 | -36.1 |
| GATCACAGATGTGATC ((((((....)))))) | 56.8 | -37.8 |
| GCTCCCGAAAGGGGGAGC ((((((....)))..))) | 64.5 | -23.8 |
| GATCCCCATCGGGATC ((((((....)))))) | 58.2 | -35.4 |
| CGGGGTCGGAAACGACCG (((..(((....)))))) | 51.9 | -7.49 |
| GGGGACGAAAGTCCGCCC ((((((....)))..))) | 52.2 | -11.5 |
| GGGGACGAAAGTCACCCC ((((((....)))..))) | 63.3 | -12.7 |
| GTATACGGAAACGTACAC ((.((((....)))).)) | 32.4 | -18.6 |

| Sequence | Tm [1] [°C] | folding enthalpy [2] [kcal/mol] |
| --- | --- | --- |
| GGGAACGAAAGTTTCCC ((((((....))).))) | 52.9 | -31.5 |
| GCTTAGCGAAAGCGAAGC ((((.((....)).)))) | 60.8 | -22.4 |
| GCAGGGTCGAAAGACTGC (((..(((....)))))) | 45.8 | -23.4 |
| GATACCGAAAGGTTATC ((((((....))).))) | 37.6 | -17.7 |
| GGATGTGCGAAAGCATCC (((..(((....)))))) | 45.8 | -17.6 |
| GATTAGCGAAAGCTATC (((.(((....)))))) | 34.7 | -12.5 |
| GTTTGGGGAAACCTAAAC ((((.((....)).)))) | 40 | -35.5 |
| GACCGCGGAAACGCAGTC (((.(((....))).))) | 48.9 | -24.6 |
| GATGGGGGAAACTCCGTC ((.((.(....).)).)) | 38 | -20.2 |
| GCGGCATACCGC ((((....)))) | 58.3 | -32 |
| GACCTGCCGAAAGGCGTC (((..(((....)))))) | 29.3 | -9.15 |
| GGATTGGGAAACCGATCC ((((.((....)).)))) | 51 | -40.7 |
| GATGTACGAAAGTATATC (((.(((....))).))) | 45.9 | -30.7 |
| GCAGAGCGAAAGCTACGC ((..(((....)))..)) | 47.2 | -13.9 |
| GTGCTCCGAAAGGACCAC (((.(((....))).))) | 45 | -27.5 |
| GCCCCCGAAAGGGAGGC ((((((....))).))) | 68.7 | -29.7 |
| GATCCCCCAGGGGATC ((((((....)))))) | 65.2 | -36.4 |
| GATCAGTCATCTGATC ((((((....)))))) | 51.1 | -35.4 |
| CGATCGGAAACGACTCG ((((((....))).))) | 40.7 | -31 |
| GTGGTCGGAAACGATCGC (.(.(((....))).).) | 46.1 | -22.4 |
| GGCCGCGAAAGCGCAGCC ((((((....)))..))) | 58.4 | -20.7 |
| GCCAGGCGAAAGCGTCGC ((.(.((....)).).)) | 40.7 | -8.31 |
| GCTAACGAAAGTTACAGC ((((((....)))..))) | 35.1 | -18.3 |

| Sequence | Tm [1] [°C] | folding enthalpy [2] [kcal/mol] |
| --- | --- | --- |
| GCGTTCGGAAACGAGCGC (((.(((....))).))) | 66 | -33.6 |
| GTGGGCGAAAGCCGACAC ((((((....)))..))) | 53.8 | -13.6 |
| GTCTTCCCGAAAGGGGAC (((..(((....)))))) | 35.9 | -12.5 |
| AGGGTGAAAACCCT (((((....))))) | 53.9 | -19.3 |
| GATGAAGGAAACTTCACC (.(((((....))))).) | 32.2 | -13.2 |
| GGCTAAGGAAACTTAGCC (((((((....))))))) | 60.8 | -37.7 |
| GGGCTCGAAAGAGTCCC ((((((....))).))) | 63.1 | -26.1 |
| GGGTCAGGAAACCGACCC (((((.(....).))))) | 52.7 | -37.3 |
| GCGACCGAAAGGTCCGC ((((((....))).))) | 66.4 | -18.5 |
| GTCAATCGAAAGATGGAC (((.(((....))).))) | 49.2 | -25.5 |
| GAGCACCGAAAGGTCTC (((.(((....)))))) | 47.6 | -24.1 |
| GCGAGTCTCGC ((((...)))) | 50.1 | -19.8 |
| GCCACAGCGAAAGCTGGC (((..(((....)))))) | 51.9 | -12.5 |
| GATCTCGGCTGAGATC ((((((....)))))) | 56.5 | -44.5 |
| GTACGCGAAAGCGACTAC ((((((....)))..))) | 41.9 | -11.9 |
| GTCCGAGGAAACTCGAAC ((.((((....)))).)) | 41.3 | -21.3 |
| GTATGCGAAAGCAGTAC ((((((....))).))) | 39.5 | -17.7 |
| GGGGTCGAAAGACTCCCC ((((((....)))..))) | 54.3 | -22.2 |
| GCGTCCGAAAGGAAACGC ((((((....)))..))) | 54.4 | -34.1 |
| GACTGCGAAAGCAAAGTC ((((((....)))..))) | 47 | -21.7 |
| GAGAGCGCGAAAGCGCTC (((..(((....)))))) | 63.2 | -6.4 |
| CTATGGAAACATAG (((((....))))) | 36.9 | -15.7 |
| GGGTCTCGAAAGAGCCC (((.(((....)))))) | 58.2 | -32 |

— the array DNA melting data of Ke et al. (doi:10.1101/2024.01.08.574731)
